# Experimental data: paper PMC6354736 (iScience, 2019)
# Columns and labels:
# OCT4 = assay: NCCIT-OCT4 response element-driven luciferase reporter assay; format: cell-based, human; settings: for induction of OCT4 expression in NCCIT-OCT4 reporter cell line: histone demethylase inhibitors incubated for 48 h
# LSD1 = LSD1 (Homo sapiens, UniProt O60341); assay: LSD1 activity/inhibition assay; format: biochemical
# KDM5 = KDM5 demethylase activity/inhibition assay; format: biochemical
# NANOG = assay: NCCIT-NANOG response element-driven luciferase reporter assay; format: cell-based, human
# KDM4 = KDM4 demethylase activity/inhibition assay; format: biochemical
# KDM5C = KDM5C (Homo sapiens, UniProt P41229); assay: Demethylase assay on KDM5C immunoprecipitated from cells; format: biochemical
# human fibroblasts = assay: qRT-PCR of reprogramming-associated genes in human fibroblasts; format: cell-based
# [1] = tested on: human primary fibroblasts; assay: OSKM episomal reprogramming, TRA-1-60+ colonies counting; format: cell-based
# In short: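 Human primary fibroblasts, including OSKM-resistant lines and fibroblasts carrying an LTR7-EGFP promoter reporter, transfected with episomal OSKM with or without test compound; OSKM-only fibroblasts serve as comparison. ESC-like colonies stained for TRA-1-60, and reprogramming efficiency taken as the count of TRA-1-60-positive colonies.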
# KDM5D = assay: Demethylase assay on KDM5D immunoprecipitated from cells; format: biochemical
# hPSCs = assay: Viability and maintenance of hPSCs after single cell expansion; format: cell-based, human; settings: 10 μM
# methylated H3K4 = assay: In vitro H3K4 methylation assay; format: biochemical; settings: micromolar concentrations
# Chain of KDM5C (P41229 whole entry): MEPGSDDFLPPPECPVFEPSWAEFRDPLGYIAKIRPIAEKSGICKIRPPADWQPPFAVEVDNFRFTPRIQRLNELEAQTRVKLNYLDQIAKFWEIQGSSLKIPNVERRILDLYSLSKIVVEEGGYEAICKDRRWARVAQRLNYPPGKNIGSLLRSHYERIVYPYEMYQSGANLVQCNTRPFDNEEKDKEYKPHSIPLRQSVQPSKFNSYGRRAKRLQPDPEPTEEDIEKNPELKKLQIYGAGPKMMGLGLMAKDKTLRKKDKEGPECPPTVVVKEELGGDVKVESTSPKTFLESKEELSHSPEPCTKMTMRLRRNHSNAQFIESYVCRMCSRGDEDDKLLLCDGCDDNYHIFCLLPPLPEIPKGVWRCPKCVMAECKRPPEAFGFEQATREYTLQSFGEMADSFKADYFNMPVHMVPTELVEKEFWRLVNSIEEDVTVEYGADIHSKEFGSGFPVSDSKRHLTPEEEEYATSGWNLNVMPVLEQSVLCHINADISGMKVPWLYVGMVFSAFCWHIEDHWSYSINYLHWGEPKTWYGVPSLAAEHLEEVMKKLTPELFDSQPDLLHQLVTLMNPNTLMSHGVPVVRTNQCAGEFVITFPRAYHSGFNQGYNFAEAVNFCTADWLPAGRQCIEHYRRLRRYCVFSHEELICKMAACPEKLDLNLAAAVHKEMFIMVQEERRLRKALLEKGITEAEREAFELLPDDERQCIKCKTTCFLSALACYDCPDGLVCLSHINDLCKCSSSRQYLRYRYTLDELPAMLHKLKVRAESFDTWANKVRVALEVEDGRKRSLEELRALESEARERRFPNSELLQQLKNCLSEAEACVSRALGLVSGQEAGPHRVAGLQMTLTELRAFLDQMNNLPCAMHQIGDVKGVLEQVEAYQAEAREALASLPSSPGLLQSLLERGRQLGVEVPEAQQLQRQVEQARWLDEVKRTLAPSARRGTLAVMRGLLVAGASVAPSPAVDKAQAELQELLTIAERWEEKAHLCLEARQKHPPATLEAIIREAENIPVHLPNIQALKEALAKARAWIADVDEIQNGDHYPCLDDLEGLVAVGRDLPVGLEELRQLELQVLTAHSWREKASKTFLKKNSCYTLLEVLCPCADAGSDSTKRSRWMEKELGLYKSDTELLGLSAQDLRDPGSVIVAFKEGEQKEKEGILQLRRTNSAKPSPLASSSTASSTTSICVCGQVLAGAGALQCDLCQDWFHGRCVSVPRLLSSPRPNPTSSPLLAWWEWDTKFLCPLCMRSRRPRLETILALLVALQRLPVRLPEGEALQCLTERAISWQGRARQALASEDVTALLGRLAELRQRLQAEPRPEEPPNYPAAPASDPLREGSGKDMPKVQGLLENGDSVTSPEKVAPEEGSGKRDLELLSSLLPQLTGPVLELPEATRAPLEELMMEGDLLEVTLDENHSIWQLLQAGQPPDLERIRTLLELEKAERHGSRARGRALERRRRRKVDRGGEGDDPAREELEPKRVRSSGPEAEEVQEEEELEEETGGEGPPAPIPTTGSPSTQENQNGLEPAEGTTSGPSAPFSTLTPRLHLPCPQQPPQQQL
structure (smiles),measurement,setting,value
CC(C)c1c(-c2ccccc2)[nH]c2c(C#N)cnn2c1=O [CPI-455],induction of OCT4 expression in NCCIT-OCT4 reporter cell line,OCT4,3 fold
Clc1ccc(N/N=C(\c2ccccc2)c2ccccn2)nc1 [JIB-04],induction of OCT4 expression in NCCIT-OCT4 reporter cell line,OCT4,5 fold
"Cc1ccc(-c2cn3cc(C)ccc3n2)cc1 [O4I3, 6-methyl-2-(p-tolyl)imidazo[1,2-a]pyridine]",inhibition of LSD1 activity,LSD1,could not be detected
same,inhibitory effect on LSD1,LSD1; even at a concentration of 100 μM,hardly detected
same,IC50,"KDM5; read-out: KDM5 IC50, whole-cell nuclear extraction",0.79 nM
same,induction of NANOG,"NANOG; NCCIT-NANOG reporter cells, low nanomolar doses, compared with untreated cells",~10 fold
same,induction of OCT4,"OCT4; NCCIT-OCT4 reporter cells, low nanomolar doses, compared with untreated cells",~10 fold
same,IC50,"KDM4; read-out: KDM4 IC50, whole-cell nuclear extraction",249 nM
same,fold less potent IC50 on KDM5C than on KDM5A,KDM5C,40 fold
same,increase of CDH1 mRNA,human fibroblasts; human fibroblasts,about 100 fold
same,induction of NANOG mRNA,human fibroblasts; human fibroblasts,approximately 10 fold
same,increase of SOX2 mRNA,"human fibroblasts; human fibroblasts, 50 nM",about 100 fold
same,induction of OCT4 mRNA,"human fibroblasts; human fibroblasts, 50 nM",approximately 10 fold
same,CDH1 mRNA level versus hPSCs,human fibroblasts; treated human fibroblasts,approximately 10%
same,NANOG mRNA level versus hPSCs,human fibroblasts; treated human fibroblasts,~1%
same,OCT4 mRNA level versus hPSCs,human fibroblasts; treated human fibroblasts,~0.1%
same,SOX2 mRNA level versus hPSCs,human fibroblasts; treated human fibroblasts,~1%
same,increase of the number of TRA-1-60-positive colonies,"[1]; 50 nM added to OSKM, HF1 and HF2, compared with OSKM-only-treated fibroblasts",10–20 times
same,iPSC-like colonies in fibroblasts resistant to OSKM-mediated reprogramming,"[1]; HFF-LTR7-EGFP and HF4, with OSKM",appeared
same,episome-based reprogramming efficiency,"[1]; with compound, from ∼0.01% without",~0.1%
same,fold less potent IC50 on KDM5D than on KDM5A,KDM5D,20 fold
"Cc1ccc(-c2nc3ccc(C)cn3c2CC(=O)N(C)C)cc1 [zolpidem, reference compound]",inhibition of LSD1 activity,LSD1,could not be detected
same,inhibition of KDM5,KDM5; micromolar concentrations,inhibited
same,induction in NCCIT-NANOG reporter cells,"NANOG; 10 μM, 48 h",~2 fold
same,induction in NCCIT-OCT4 reporter cells,"OCT4; 10 μM, 48 h",~2 fold
same,maintenance of iPSCs,hPSCs,promoted the maintenance
same,inhibition of KDM4,KDM4; micromolar concentrations,inhibited
same,protection of H3K4 methylation,methylated H3K4,protected
same,iPSC-like colonies in fibroblasts resistant to OSKM-mediated reprogramming,"[1]; 10 μM, with OSKM",appeared
